pIC50: −log10 of the molar value. Active and inactive are the calls of the source. The calls are words filed in the database; no cut-off is given here.
Columns and labels:
[1] = target: T1, Protein disulfide-isomerase (Homo sapiens, UniProt P07237); assay: Inhibition of recombinant human wild-type N-terminal His-tagged PDIA1 expressed in Escherichia coli strain BL21(DE3) at 10 uM using bovine insulin as substrate preincubated for 1 hr followed by substrate addition in absence of glutathione
Target sequence in this assay (P07237 18-508 limits assumed): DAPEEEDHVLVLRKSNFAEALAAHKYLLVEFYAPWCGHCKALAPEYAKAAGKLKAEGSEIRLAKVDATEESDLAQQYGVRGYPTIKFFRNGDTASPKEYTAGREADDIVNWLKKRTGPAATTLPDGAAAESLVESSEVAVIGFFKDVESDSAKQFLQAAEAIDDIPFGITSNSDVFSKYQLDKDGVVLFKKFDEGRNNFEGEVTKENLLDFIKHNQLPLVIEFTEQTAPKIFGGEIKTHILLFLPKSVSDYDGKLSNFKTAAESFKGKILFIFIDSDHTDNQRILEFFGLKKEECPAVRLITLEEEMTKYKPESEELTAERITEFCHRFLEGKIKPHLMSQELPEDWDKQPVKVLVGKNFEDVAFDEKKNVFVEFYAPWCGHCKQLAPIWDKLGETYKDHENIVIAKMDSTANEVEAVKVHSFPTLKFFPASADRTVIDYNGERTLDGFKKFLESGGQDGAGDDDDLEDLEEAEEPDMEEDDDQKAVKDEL

Homo sapiens = species: Homo sapiens; assay: Binding affinity to recombinant human wild-type N-terminal His-tagged PDIA1 C53S mutant expressed in Escherichia coli strain BL21(DE3) assessed as adduct formation at 100 uM measured after 30 mins in presence of DTT by Q-TOF MS analysis
U-87 MG [2] = assay: Inhibition of colony formation in BSO-treated human U-87 MG cells at 0.3 to 30 uM measured after 10 to 14 days by crystal violet staining based assay; format: functional, cell-based; conditions: U-87MG ATCC, dose microM 0.3-30, time day 10-14
In short: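 U-87 MG cells pretreated with BSO for 24 hours before compound addition; read-out by colony formation assay.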

[3] = target: T1, Protein disulfide-isomerase; assay: Inhibition of recombinant human wild-type N-terminal His-tagged PDIA1 expressed in Escherichia coli strain BL21(DE3) using bovine insulin as substrate preincubated for 1 hr followed by substrate addition
In short: (§1)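 IC50 from dose-response curves; PDI reductase assay for enzyme, MTT in U-87 MG cells for cytotoxicity; mean ± SD of at least three independent experiments.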
Target sequence in this assay (P07237 whole entry): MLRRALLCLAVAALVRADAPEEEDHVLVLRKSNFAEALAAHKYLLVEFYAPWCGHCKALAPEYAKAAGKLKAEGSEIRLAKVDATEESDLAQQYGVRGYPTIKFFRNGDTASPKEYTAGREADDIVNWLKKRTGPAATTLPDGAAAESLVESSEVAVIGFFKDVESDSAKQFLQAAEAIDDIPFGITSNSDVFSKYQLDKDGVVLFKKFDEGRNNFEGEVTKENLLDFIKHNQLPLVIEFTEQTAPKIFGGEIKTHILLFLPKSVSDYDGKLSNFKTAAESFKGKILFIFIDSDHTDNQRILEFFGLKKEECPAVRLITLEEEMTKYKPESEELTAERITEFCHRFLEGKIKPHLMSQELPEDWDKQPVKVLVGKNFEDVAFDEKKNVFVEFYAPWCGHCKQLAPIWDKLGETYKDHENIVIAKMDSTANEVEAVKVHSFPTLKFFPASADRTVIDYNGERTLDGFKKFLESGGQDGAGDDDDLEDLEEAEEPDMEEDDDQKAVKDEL

[4] = target: T1, Protein disulfide-isomerase; assay: Inhibition of recombinant human wild-type N-terminal His-tagged PDIA1 expressed in Escherichia coli strain BL21(DE3) at 10 uM using bovine insulin as substrate preincubated for 1 hr followed by substrate addition in presence of glutathione
In short: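 Glutathione added to the PDI reaction buffer before 10 μM compound; screening done with 5 mM GSH, reductase assay DTT at 500 μM.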
Target sequence in this assay (P07237 18-508 limits assumed): as the sequence (P07237 18-508 limits assumed) above

[5] = target: T1, Protein disulfide-isomerase; assay: Binding affinity to recombinant human wild-type N-terminal His-tagged PDIA1 expressed in Escherichia coli strain BL21(DE3) assessed as adduct formation at 100 uM measured after 30 mins in presence of DTT by Q-TOF MS analysis
In short: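 Recombinant PDI at 10 μM incubated 30 min with 100 μM compound and 100 μM DTT before injection; adducts detected by quadrupole time-of-flight mass spectrometry.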
Target sequence in this assay (P07237 18-508 limits assumed): as above

U-87 MG [6] = assay: Cytotoxicity against human U-87 MG cells assessed as growth inhibition at 30 uM measured after 72 hrs by MTT assay relative to control; format: functional, U-87MG ATCC; conditions: read-out: GI
In short: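 Single-concentration screen: percent inhibition of cell growth at 30 μM in U-87 MG and MIA PaCa-2 cells by MTT.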

U-87 MG [7] = assay: Cytotoxicity against human U-87 MG cells assessed as growth inhibition measured after 72 hrs by MTT assay; format: functional, cell-based, U-87MG ATCC; in short: as §1
[8] = target: T1, Protein disulfide-isomerase; assay: Inhibition of recombinant human wild-type N-terminal His-tagged PDIA1 expressed in Escherichia coli strain BL21(DE3) at 1.1 to 90 uM using bovine insulin as substrate preincubated for 1 hr followed by substrate addition in presence of glutathione; conditions: dose microM 1.1-90, time 1.0 hrs
Target sequence in this assay (P07237 18-508 limits assumed): as above

[9] = target: T1, Protein disulfide-isomerase; assay: Binding affinity to recombinant human wild-type N-terminal His-tagged PDIA1 expressed in Escherichia coli strain BL21(DE3) assessed as change in melting temperature at 100 uM by ROX dye based thermal shift assay
Target sequence in this assay (P07237 18-508 limits assumed): as above

[10] = target: T1, Protein disulfide-isomerase; assay: Inhibition of recombinant human wild-type N-terminal His-tagged PDIA1 expressed in Escherichia coli strain BL21(DE3) at 10 uM using bovine insulin as substrate preincubated for 1 hr followed by substrate addition in presence of N-acetyl cysteine
In short: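 Compound incubated with N-acetyl cysteine before addition to the PDI reductase assay with PDIA1, at a final compound concentration of 10 μM.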
Target sequence in this assay (P07237 18-508 limits assumed): as above

[11] = target: T1, Protein disulfide-isomerase; assay: Inhibition of recombinant human wild-type N-terminal His-tagged PDIA1 expressed in Escherichia coli strain BL21(DE3) assessed as ratio of Kinact to Ki using bovine insulin as substrate preincubated for 5 to 60 mins followed by substrate addition; conditions: time min 5-60
In short: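 Activity measured in PDI reductase assay (insulin substrate, absorbance followed over time) at several inhibitor concentrations and preincubation times of 5 to 60 minutes; kinact/KI derived from concentration- and time-dependent inhibition curves.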

[12] = target: T1, Protein disulfide-isomerase; assay: Displacement of ANS from recombinant human wild-type N-terminal His-tagged PDIA1 expressed in Escherichia coli strain BL21(DE3) at 100 uM measured after 1 hr by fluorescence assay
[13] = target: T1, Protein disulfide-isomerase; assay: Binding affinity to recombinant human wild-type N-terminal His-tagged PDIA1 expressed in Escherichia coli strain BL21(DE3) assessed as increase in protein mass at 100 uM measured after 30 mins in presence of GSTO1 and GRP78 by Q-TOF MS analysis relative to control
In short: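 100 μM compound incubated 30 min with a mix of 10 μM PDI, 10 μM GSTO1 and 10 μM GRP78 (GRP78 as non-specific binding control); protein masses read by QTOF MS before/after.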

[14] = target: T1, Protein disulfide-isomerase; assay: Irreversible inhibition of recombinant human wild-type N-terminal His-tagged PDIA1 expressed in Escherichia coli strain BL21(DE3) at 400 uM using bovine insulin as substrate preincubated for 30 mins followed by 100-fold dilution substrate addition further incubated for 1 hr and subsequent substrate addition; conditions: time 1.5 hrs
[15] = target: T1, Protein disulfide-isomerase; assay: Displacement of PACMA57 from recombinant human wild-type N-terminal His-tagged PDIA1 expressed in Escherichia coli strain BL21(DE3) at 100 uM measured after overnight incubation by gel-based imaging analysis

| Structure (SMILES) | pIC50 [3] | pIC50 (U-87 MG [7]) | other results |
| --- | --- | --- | --- |
| Oc1c(C(c2ccc(F)cc2)N2CCNCC2)ccc2cncnc12 (stereo not drawn) | 5.92 |  | inhibition [1]: 100%; Activity (Homo sapiens): Active; inhibition (U-87 MG [2]): inactive; inhibition [4]: 44%; Activity [5]: Active |
| COc1cccc(C(c2ccc3cccnc3c2O)N2CCOCC2)c1OC (stereo not drawn) | 6.41 | 4.48 | inhibition of growth at 30 µM (U-87 MG [6]): 74% |
| Oc1c(C(c2ccc(F)cc2)N2CCN(C(c3ccc(F)cc3)c3ccc4cncnc4c3O)CC2)ccc2cncnc12 (stereo not drawn) |  |  | Activity (Homo sapiens): Active; inhibition (U-87 MG [2]): Active; inhibition [8]: Active; Activity [5]: Active |
| C#CC(=O)N(c1ccc(OC)cc1OC)C(C(=O)NCC(=O)OCC)c1cccs1 (stereo not drawn) |  |  | ΔTm [9]: 0.18 °C; inhibition [10]: inactive; inhibition [4]: inactive; Ratio [11]: 2 10^2/M/s |
| COC(=O)C1(C)c2[nH]c3ccccc3c2CCN1C(=O)CCl (stereo not drawn) |  |  | Ratio [11]: 1.7 10^2/M/s |
| CCc1ccc(C(Nc2ccccn2)c2ccc3cccnc3c2O)cc1 (stereo not drawn) | 6.77 | 5.03 |  |
| COc1ccc(C(c2cc3c(cc2O)OCO3)N2CCOCC2)cc1 (stereo not drawn) | 6.89 | < 5.00 |  |
| COc1ccc(C(c2cc3c(cc2O)OCO3)N2CCCCC2)cc1OC (stereo not drawn) | 6.02 | 4.61 |  |
| Oc1cc2c(cc1C(c1ccc(F)cc1)N1CCCCC1)OCO2 (stereo not drawn) | 6.57 | < 4.52 |  |
| N#Cc1cccc(/C=C/C(=O)c2ccc(O)cc2)c1 |  |  | ΔTm [9]: 1.55 °C; inhibition [12]: Active; inhibition [10]: inactive; inhibition [4]: inactive |
| Oc1cc2c(cc1C(c1ccc3c(c1)OCO3)N1CCCCC1)OCO2 (stereo not drawn) | 6.46 | < 5.00 |  |
| Cc1ccc(C(Nc2ccccn2)c2ccc3cccnc3c2O)cc1 (stereo not drawn) | 6.34 | < 5.00 |  |
| COc1ccc(C(Nc2ncccn2)c2cc3c(cc2O)OCO3)cc1 (stereo not drawn) | 5.89 | < 5.00 |  |
| CNC(=O)NC(c1ccc2c(c1)OCO2)c1cc2c(cc1O)OCO2 (stereo not drawn) | < 4.40 | < 5.00 |  |
| COc1ccccc1NC(c1ccccc1)c1ccc2cccnc2c1O (stereo not drawn) | 6.41 | < 5.00 |  |
| Oc1c(C(Nc2ccccn2)c2ccccc2F)ccc2cccnc12 (stereo not drawn) | 6.33 | < 5.00 |  |
| Oc1cc2c(cc1C(Nc1ncccn1)c1ccc(F)cc1)OCO2 (stereo not drawn) | 4.90 | < 5.00 |  |
| O=C(O)c1ccccc1NC(c1ccccc1)c1ccc2cccnc2c1O (stereo not drawn) | 5.83 | < 5.00 |  |
| O=C(O)c1ccc(NC(c2ccccc2)c2ccc3cccnc3c2O)cc1 (stereo not drawn) | 6.52 | < 5.00 |  |
| Cc1ccnc(NC(c2ccc3cccnc3c2O)c2c(F)cccc2Cl)c1 (stereo not drawn) | < 4.40 | 4.69 |  |
| COc1cccc(C(c2cc3c(cc2O)OCO3)N2CCOCC2)c1O (stereo not drawn) | 6.05 | < 5.00 |  |
| Oc1cc2c(cc1C(c1ccc(Cl)cc1)N1CCOCC1)OCO2 (stereo not drawn) | 7.04 | < 4.52 |  |
| CN(C)c1ccc(C(Nc2ncccn2)c2cc3c(cc2O)OCO3)cc1 (stereo not drawn) |  |  | inhibition [1]: 88%; inhibition [4]: 64% |

| Structure (SMILES) | pIC50 [3] | pIC50 (U-87 MG [7]) | other results |
| --- | --- | --- | --- |
| COc1cccc(C(c2cc3c(cc2O)OCO3)N2CCOCC2)c1OC (stereo not drawn) | 5.97 | 4.49 | inhibition of growth at 30 µM (U-87 MG [6]): 66%; fold change (FC) [13]: 2; inhibition [14]: inactive; Activity [5]: Active |
| Cc1ccnc(NC(c2ccccc2)c2ccc3cccnc3c2O)c1 (stereo not drawn) | > 6.70 | < 5.00 |  |
| CN(C)c1ccc(C(c2cc3c(cc2O)OCO3)N2CCCC2)cc1 (stereo not drawn) | > 6.70 | < 4.52 |  |
| Oc1c(C(Nc2ccccc2)c2ccccc2)ccc2cccnc12 (stereo not drawn) | 6.96 | < 5.00 |  |
| COc1cc(C(c2cc3c(cc2O)OCO3)N2CCCC2)cc(OC)c1OC (stereo not drawn) | 6.74 | 4.62 |  |
| Oc1cc2c(cc1C(Nc1ncccn1)c1ccc3c(c1)OCO3)OCO2 (stereo not drawn) | 5.93 | < 5.00 |  |
| Oc1cc2c(cc1C(c1ccc3c(c1)OCO3)N1CCOCC1)OCO2 (stereo not drawn) | > 6.70 | < 4.52 |  |
| CCc1ccc(C(Nc2cc(C)ccn2)c2ccc3cccnc3c2O)cc1 (stereo not drawn) | 5.27 | 5.05 |  |
| COc1cc(C(c2cc3c(cc2O)OCO3)N2CCOCC2)cc(OC)c1OC (stereo not drawn) | 6.19 | < 5.00 |  |
| O=[N+]([O-])c1ccc(NC(c2ccccc2)c2ccc3cccnc3c2O)cc1 (stereo not drawn) | 6.82 | < 5.00 |  |
| COc1ccc(C(Nc2cc(C)ccn2)c2ccc3cccnc3c2O)cc1O (stereo not drawn) | 6.82 | < 5.00 |  |
| Cc1ccnc(NC(c2ccc(C(F)(F)F)cc2)c2ccc3cccnc3c2O)c1 (stereo not drawn) | 4.58 | 5.68 |  |
| Oc1cc2c(cc1C(c1ccc(F)cc1)n1ccnc1)OCO2 (stereo not drawn) | 6.17 | < 5.00 |  |
| CN(C)c1ccc(C(c2cc3c(cc2O)OCO3)N2CCCCC2)cc1 (stereo not drawn) | 5.90 | 4.61 |  |
| COc1ccc(C(c2cc3c(cc2O)OCO3)N2CCCC2)cc1 (stereo not drawn) | 5.82 | 4.65 |  |
| Oc1cc2c(cc1C(c1ccc(F)cc1)N1CCOCC1)OCO2 (stereo not drawn) | 6.64 | < 4.52 |  |
| COc1cc(C(Nc2ccc(C)cn2)c2ccc3cccnc3c2O)cc(OC)c1O (stereo not drawn) | 6.74 | 5.13 |  |
| Oc1cc2c(cc1C(c1ccc(F)cc1)N1CCCCC1)CCC2 (stereo not drawn) | < 4.52 |  | inhibition [15]: inactive; Activity [13]: inactive |
| COc1cc(C(Nc2ccccn2)c2cc3c(cc2O)OCO3)cc(OC)c1O (stereo not drawn) | 6.77 | < 5.00 |  |
| Cc1ccnc(NC(c2ccccc2Cl)c2ccc3cccnc3c2O)c1 (stereo not drawn) | < 4.40 | 5.00 |  |
| Oc1c(C(c2ccc(F)cc2)N2CCCCC2)ccc2cccnc12 (stereo not drawn) | 6.16 | 4.43 | inhibition of growth at 30 µM (U-87 MG [6]): 54% |
| NC(=O)NC(c1ccc(O)cc1)c1cc2c(cc1O)OCO2 (stereo not drawn) | < 4.40 | < 5.00 |  |
| Oc1ccc(C(c2cc3c(cc2O)OCO3)N2CCNCC2)cc1 (stereo not drawn) | 6.17 | < 4.52 |  |
